Here are results for five molecules from article PMC9072748 (RSC Advances, 2019).

Each structure is given as a SMILES string. Where two headings read alike, the source gives them in different places.

The test system of assay [1] is CT-DNA. The experiment in a line: Fluorescence EtBr exchange titration on CT-DNA. The format is binding. The conditions noted are these: for Stern–Volmer quenching constant K sv × 10^−3: Tris–HCl buffer pH 7.2, head: Ksv × 10^−3; for bimolecular quenching rate constant k q × 10^−13: τ0 = 23 ns, head: kq × 10^−13. In short, it runs like this: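 CT-DNA (10 μM) premixed with EtBr (10 μM) in 5.0 mM Tris–HCl/50 mM NaCl, pH 7.2, then held 4 h at 4 °C. Titrated with incremental aliquots of 5.0 mM test-compound stock in 50% DMSO. Excitation 500 nm; emission decrease recorded over 520–700 nm. Filter-effect corrections applied. DNA concentration set from A260 (ε ≈ 6600 M−1 cm−1).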

The subject of assay [2] is HepG2 cells. Briefly: MTT cytotoxicity assay on HepG2 cells. The conditions noted are these: 24 h incubation. Type of assay: cell-based, human. The essentials:
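HepG2 grown in DMEM with 10% FBS and penicillin/streptomycin (100 μg mL−1 each) at 37 °C, 5% CO2. Seeded at 1 × 10^4 cells/mL, 24 h, then exposed to test compound at 10–50 μM (10 μM steps) for 24 h. MTT (5 mg mL−1 in PBS) added for 2–4 h; formazan dissolved in DMSO; read at 560 nm against 1% DMSO control. IC50 from nonlinear regression of % viability versus concentration.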

A further assay addresses BSA (Bos taurus, UniProt P02769). The experiment in a line: BSA tryptophan fluorescence quenching titration. The conditions noted are these: for number of binding sites, n / binding constant K F × 10^−5: Scatchard equation; for binding constant K F × 10^−5: head: KF × 10^−5; for Stern–Volmer quenching constant K sv × 10^−5: Tris–HCl/50 mM NaCl pH 7.2, head: Ksv × 10^−5; for bimolecular quenching rate constant k q × 10^−10: head: kq × 10^−10. The format is binding, Bovine. The essentials: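 BSA stock (10.4 μM) made in 5.0 mM Tris–HCl/50 mM NaCl, pH 7.2, with concentration set from A278 (ε 4.4 × 10^4 M−1 cm−1). Equilibrated buffered BSA with test compound at 0–130 μM at room temperature. Excitation 278 nm; tryptophan emission read over 250–450 nm. Ksv taken from the slope of Io/I versus [Q].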

Assay [3] has as its system HepG2 cells. The conditions noted are these: cited from earlier work.
Assay [4] relates to CT-DNA. The experiment in a line: Viscosity measurements of CT-DNA. The conditions noted are these: 5.0 mM Tris–HCl buffer, pH 7.2; 1.0–6.0 mM. In short, it runs like this:
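Sonicated CT-DNA held at constant concentration (5.0 mM) with added test compound, EtBr as reference. After 15 min equilibration, flow time measured in triplicate with a stopwatch. η = (t − t0)/t0, with t0 the flow time of buffer alone. Results plotted as (η/η0)^1/3 versus binding ratio.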

Chain of BSA (P02769 25-607): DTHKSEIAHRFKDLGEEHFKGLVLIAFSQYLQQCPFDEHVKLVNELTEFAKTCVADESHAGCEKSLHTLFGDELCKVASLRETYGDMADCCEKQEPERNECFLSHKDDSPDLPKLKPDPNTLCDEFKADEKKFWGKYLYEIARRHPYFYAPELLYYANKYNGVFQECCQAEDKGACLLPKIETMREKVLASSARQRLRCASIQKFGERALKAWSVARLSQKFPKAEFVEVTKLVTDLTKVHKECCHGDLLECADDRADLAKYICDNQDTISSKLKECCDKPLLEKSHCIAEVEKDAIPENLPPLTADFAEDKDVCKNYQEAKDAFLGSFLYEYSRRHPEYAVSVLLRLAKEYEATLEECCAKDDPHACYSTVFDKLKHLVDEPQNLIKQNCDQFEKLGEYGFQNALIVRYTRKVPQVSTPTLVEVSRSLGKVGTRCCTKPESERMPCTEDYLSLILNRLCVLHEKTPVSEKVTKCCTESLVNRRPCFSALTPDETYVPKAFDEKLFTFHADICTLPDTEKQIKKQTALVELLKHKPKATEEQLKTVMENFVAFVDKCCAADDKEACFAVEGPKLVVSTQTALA

As usually defined, the IC50 is the concentration at which inhibition is half-maximal. Regarding `[Cl][Pt][Cl].c1ccc(-c2nc3ccccc3nc2-c2ccccn2)nc1` [bpqPtCl2], in the assay on CT-DNA [1], the “Stern–Volmer quenching constant K sv × 10^−3” value came out at 2.43 ± 0.02 M^−1 and the “bimolecular quenching rate constant k q × 10^−13” value was 1.06 ± 0.10 M^−1 s^−1. For the same molecule, in the assay on HepG2 cells [2], 15.7 ± 1.6 µM corresponded to half-maximal inhibition (IC50). At BSA, the “number of binding sites, n” value was determined as 0.98 ± 0.03; the “binding constant K F × 10^−5” value was found to be 1.93 ± 0.02 M^−1; the “Stern–Volmer quenching constant K sv × 10^−5” value was 2.47 ± 0.03 M^−1; the “bimolecular quenching rate constant k q × 10^−10” value stood at 4.97 ± 0.2 M^−1 s^−1.

As to `N.N.[Cl][Pt][Cl]` [cisplatin], the IC50 with HepG2 cells [3] is 17.9 ± 2.1 µM.

`CC[n+]1c(-c2ccccc2)c2cc(N)ccc2c2ccc(N)cc21.[Br-]` [EtBr, 3,8-diamino-5-ethyl-6-phenylphenanthridinium bromide]: the “relative viscosity of CT-DNA solutions with increasing concentration” value in the assay on CT-DNA [4] was “increased dramatically”.

`Cc1cc2nc(-c3ccccn3)c(-c3ccccn3)nc2cc1C.[Cl][Pt][Cl]` [dmbpqPtCl2]: in the assay on CT-DNA [1], the “Stern–Volmer quenching constant K sv × 10^−3” value is 3.26 ± 0.05 M^−1 and the “bimolecular quenching rate constant k q × 10^−13” value was 1.47 ± 0.16 M^−1 s^−1. In the assay with HepG2 cells [2], this molecule displayed an IC50 of 14.9 ± 1.4 µM. In addition, on BSA, the “number of binding sites, n” value is reported as 0.98 ± 0.03; the “binding constant K F × 10^−5” value was found to be 2.97 ± 0.07 M^−1; the “Stern–Volmer quenching constant K sv × 10^−5” value is given as 3.47 ± 0.11 M^−1; the “bimolecular quenching rate constant k q × 10^−10” value amounted to 6.98 ± 0.3 M^−1 s^−1.

For the molecule `[Cl][Pt][Cl].c1ccc(-c2nc3cc4ccccc4cc3nc2-c2ccccn2)nc1` [bbqPtCl2], in the assay with CT-DNA [1], the “Stern–Volmer quenching constant K sv × 10^−3” value was determined as 5.49 ± 0.07 M^−1 and the “bimolecular quenching rate constant k q × 10^−13” value turned out to be 2.52 ± 0.22 M^−1 s^−1. In addition, the IC50 in the assay with HepG2 cells [2] is 17.4 ± 2 µM. Besides, at BSA, the “number of binding sites, n” value is listed as 1.01 ± 0.05; the “binding constant K F × 10^−5” value is 5.34 ± 0.10 M^−1; the “Stern–Volmer quenching constant K sv × 10^−5” value worked out at 4.78 ± 0.19 M^−1; the “bimolecular quenching rate constant k q × 10^−10” value was 9.61 ± 0.5 M^−1 s^−1.
